# According to ChEMBL document CHEMBL3611968, “Reengineered tricyclic anti-cancer agents” (Bioorg Med Chem, 2015):
# Activity calls are given as the source filed them. The rule behind the calls is not given here.
# System: NCI-H1650
# Assay: Cytotoxicity against human NCI-H1650 cells assessed as growth inhibition after 48 hrs by MTT assay
# Format: functional
# Summary of the method: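 H1650 cells were exposed to drug for 48 h at five concentrations bracketing 1–40 μM in 10 μM steps, with MTT read-out. GI50 is given only where the data form a sigmoidal dose response.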
SMILES,GI50,"GI50 (NCI-H1650, 48 h) [µM]"
O=S(=O)(NCCCN1CCCCc2ccccc21)c1ccc(OC(F)(F)F)cc1,inactive,–
N#Cc1ccc(S(=O)(=O)NCCC=C2c3ccccc3CCc3ccccc32)cc1,–,25
Cc1ccc(S(=O)(=O)NCCCCN2c3ccccc3Sc3ccc(Cl)cc32)cc1,–,> 40
CN(C)S(=O)(=O)NCCCN1c2ccccc2CCc2ccccc21,inactive,–
CN(C)C(=O)NCCCN1c2ccccc2CCc2ccc(Cl)cc21,–,> 40
O=S(=O)(NCCCCN1c2ccccc2CCc2ccc(Cl)cc21)c1ccc(OC(F)(F)F)cc1,inactive,–
O=S(=O)(NCCN1c2ccccc2CCc2ccc(Cl)cc21)c1ccc(C(F)(F)F)cc1,–,16.4
Cc1ccc(S(=O)(=O)NCCN2c3ccccc3Sc3ccc(Cl)cc32)cc1,–,24.4
O=S(=O)(NCCCN(c1ccccc1)c1cccc(Cl)c1)c1ccc(C(F)(F)F)cc1,inactive,–
O=S(=O)(NCCC=C1c2ccccc2CCc2ccccc21)c1ccc(Cl)cc1,–,18
CN(CCCN1c2ccccc2CCc2ccc(Cl)cc21)S(=O)(=O)c1ccc(C(F)(F)F)cc1,inactive,–
O=C(NCCCN1c2ccccc2CCc2ccc(Cl)cc21)c1ccccc1,inactive,–
O=S(=O)(c1ccc(Cl)cc1)N1CCCCC1CCN1c2ccccc2Sc2ccc(Cl)cc21 (stereo not drawn),inactive,–
CC(=O)NCCCN1c2ccccc2Sc2ccc(Cl)cc21,–,> 40
CN(CCCN1c2ccccc2Sc2ccc(Cl)cc21)S(=O)(=O)c1ccc(Cl)cc1,inactive,–
O=S(=O)(NC1CCC2(OC1)c1ccccc1CCc1ccccc12)c1ccc(C(F)(F)F)cc1 (stereo not drawn),–,15
CC(=O)NCCCN1c2ccccc2CCc2ccc(Cl)cc21,inactive,–
O=S(=O)(NCCC=C1c2ccccc2CCc2ccccc21)c1ccc(OC(F)(F)F)cc1,–,20
O=S(=O)(NCCCN1c2ccccc2CCc2ccc(Cl)cc21)c1cccc2ccccc12,–,> 40
O=S(=O)(NCCCN1c2ccccc2CCc2cncnc21)c1ccc(OC(F)(F)F)cc1,–,> 40
O=S(=O)(N[C@H]1CC[C@H](N2c3ccccc3CCc3ccccc32)CC1)c1ccc(Cl)cc1,–,15
O=S(=O)(NCCCN1c2ccccc2CCc2ccc(Cl)cc21)c1ccc(Cl)cc1,–,20
O=S(=O)(N[C@H]1CC[C@H](N2c3ccccc3CCc3ccccc32)CC1)c1ccc(OC(F)(F)F)cc1,–,10
O=S(=O)(NCCCN1c2ccccc2CCc2ccc(Cl)cc21)c1cccc(OC(F)(F)F)c1,–,20
CS(=O)(=O)c1ccc(S(=O)(=O)NCCCN2c3ccccc3CCc3ccc(Cl)cc32)cc1,–,15.1

SMILES,GI50,"GI50 (NCI-H1650, 48 h) [µM]"
COc1ccc(S(=O)(=O)NCCCN2c3ccccc3CCc3ccc(Cl)cc32)cc1,–,24.4
O=S(=O)(NC1CCCC(=C2c3ccccc3CCc3ccccc32)C1)c1ccc(OC(F)(F)F)cc1 (stereo not drawn),–,15
CC(CNS(=O)(=O)c1ccc(Cl)cc1)CN1c2ccccc2CCc2ccccc21 (stereo not drawn),–,23
O=S(=O)(NCCNC1c2ccccc2CCc2ccccc21)c1ccc(OC(F)(F)F)cc1,–,25
O=S(=O)(N[C@H]1CC[C@@H](N2c3ccccc3CCc3ccccc32)CC1)c1ccc(OC(F)(F)F)cc1,–,> 40
O=S(=O)(NCCCN1c2ccccc2CCc2cccnc21)c1ccc(OC(F)(F)F)cc1,–,22
CN(C)CCC=C1c2ccccc2CCc2ccccc21 [AMITRIPTYLINE],–,> 40
N#Cc1ccc(S(=O)(=O)NCCCN2c3ccccc3Sc3ccc(Cl)cc32)cc1,–,> 40
O=S(=O)(NCC/C=C1/c2ccccc2Sc2ccc(Cl)cc21)c1ccc(Cl)cc1,–,> 40
CC(C)S(=O)(=O)NCCCN1c2ccccc2CCc2ccc(Cl)cc21,inactive,–
NCCCN1c2ccccc2CCc2ccc(Cl)cc21,–,10
O=S(=O)(NCCCN1c2ccccc2CCc2ccccc21)c1ccc(Cl)cc1,–,20.6
Cc1nn(C)c(C)c1S(=O)(=O)NCCCN1c2ccccc2CCc2ccccc21,–,> 40
O=C(NCCCN1c2ccccc2CCc2ccc(Cl)cc21)Nc1ccc(OC(F)(F)F)cc1,–,> 40
O=S(=O)(NCCCN1c2ccccc2OCc2cccnc21)c1ccc(OC(F)(F)F)cc1,–,19.1
O=S(=O)(NCCCN1c2ccccc2CCc2ccc(Cl)cc21)c1cc(Cl)c(Cl)s1,–,18
CN(CCCN1c2ccccc2CCc2ccc(Cl)cc21)S(=O)(=O)c1ccc(OC(F)(F)F)cc1,inactive,–
O=S(=O)(NCCCN1c2ccccc2Sc2ccc(Cl)cc21)c1cc(F)cc(F)c1,–,18
O=S(=O)(NC1CCCC(=C2c3ccccc3CCc3ccccc32)C1)c1ccc(Cl)cc1 (stereo not drawn),–,17
COc1ccc(OC(=O)NCCCN2c3ccccc3Sc3ccc(Cl)cc32)cc1,inactive,–
O=S(=O)(N[C@H]1CC[C@@H](N2c3ccccc3CCc3ccccc32)CC1)c1ccc(Cl)cc1,–,10
CC(=O)Nc1ncc(S(=O)(=O)NCCCN2c3ccccc3CCc3ccccc32)s1,–,> 40
O=S(=O)(NCCCN1c2ccccc2CCc2ccc(Cl)cc21)c1ccc(F)cc1,–,> 40
O=S(=O)(NCCC=C1c2ccccc2CCc2ccccc21)c1ccc(F)cc1,–,20
O=S(=O)(c1ccc(OC(F)(F)F)cc1)N1CCCCC1CCN1c2ccccc2CCc2ccccc21 (stereo not drawn),inactive,–

SMILES,GI50,"GI50 (NCI-H1650, 48 h) [µM]"
Cc1nn(C)c(Cl)c1S(=O)(=O)NCCCN1c2ccccc2CCc2ccccc21,–,> 40
NCCCN1c2ccccc2Sc2ccc(Cl)cc21,–,10
Cn1ccc2c(S(=O)(=O)NCCCN3c4ccccc4CCc4ccccc43)cccc21,–,> 40
O=S(=O)(NCCCN1c2ccccc2CCc2ccc(Cl)cc21)c1ccccc1OC(F)(F)F,–,25
O=S(=O)(NC1CCOC2(C1)c1ccccc1CCc1ccccc12)c1ccc(OC(F)(F)F)cc1 (stereo not drawn),–,> 40
O=S(=O)(NCCCN1CCCCc2ccccc21)c1ccc(Cl)cc1,inactive,–
CN(CCN1c2ccccc2Sc2ccc(Cl)cc21)S(=O)(=O)c1ccc(Cl)cc1,inactive,–
O=S(=O)(NCCCN1c2ccccc2CCc2ccccc21)c1ccc(N2CCOCC2)cn1,–,> 40
O=S(=O)(NCCCN1c2ccccc2CCc2cccnc21)c1ccc(Cl)cc1,–,27
O=S(=O)(NCCCN1c2ccccc2CCc2ncccc21)c1ccc(OC(F)(F)F)cc1,–,27
O=S(=O)(NCCCN1c2ccccc2Sc2ccc(Cl)cc21)c1ccc(Oc2ccccc2)cc1,–,> 40
O=S(=O)(NCCCN1c2ccccc2CCc2ccc(Cl)cc21)c1ccc(Cl)c(Cl)c1,–,21.3
O=S(=O)(NC1CCC2(OC1)c1ccccc1CCc1ccccc12)c1ccc(Cl)cc1 (stereo not drawn),–,25
O=S(=O)(NCCCN1c2ccccc2CCc2ccccc21)c1ccc2c(c1)OCO2,inactive,–
O=S(=O)(NCCCN1c2ccccc2CCc2ccc(Cl)cc21)c1cc(Cl)sc1Cl,–,25
O=S(=O)(c1ccc(Cl)cc1)N1CCCCC1CCN1c2ccccc2CCc2ccccc21 (stereo not drawn),inactive,–
O=S(=O)(NCCCN1c2ccccc2Sc2ccc(Cl)cc21)c1ccc(OC(F)(F)F)cc1,–,> 40
O=S(=O)(NC[C@@H](O)CN1c2ccccc2CCc2ccccc21)c1ccc(OC(F)(F)F)cc1,–,18
O=S(=O)(NCCCN1c2ccccc2CCc2ccc(Cl)cc21)c1ccc2ccccc2c1,–,> 40
Cc1ccccc1S(=O)(=O)NCCCN1c2ccccc2Sc2ccc(Cl)cc21,inactive,–
CC(=O)Nc1ccc(S(=O)(=O)NCCCN2c3ccccc3CCc3ccc(Cl)cc32)cc1,–,15
O=S(=O)(NCCN1c2ccccc2Sc2ccc(Cl)cc21)c1ccc(C(F)(F)F)cc1,–,25
CC(CN1c2ccccc2Sc2ccccc21)N(C)C (stereo not drawn) [PROMETHAZINE],–,> 40
O=S(=O)(NCCCN(c1ccccc1)c1cccc(Cl)c1)c1ccc(Cl)cc1,inactive,–
O=S(=O)(NC1CCC2(OC1)c1ccccc1CCc1ccccc12)c1ccccc1 (stereo not drawn),–,22

SMILES,GI50,"GI50 (NCI-H1650, 48 h) [µM]"
O=S(=O)(NCCCN1c2ccccc2CCc2ccccc21)c1ccc(OC(F)(F)F)cc1,–,22
O=S(=O)(NCCNC1c2ccccc2CCc2ccccc21)c1ccc(Cl)cc1,–,26
O=S(=O)(NCCCCN1c2ccccc2CCc2ccc(Cl)cc21)c1ccc(C(F)(F)F)cc1,inactive,–
O=S(=O)(NCCCN1c2ccccc2CCc2cncnc21)c1ccc(Cl)cc1,inactive,–
Cn1c(=O)oc2cc(S(=O)(=O)NCCCN3c4ccccc4CCc4ccccc43)ccc21,–,> 40
O=C1COc2ccc(S(=O)(=O)NCCCN3c4ccccc4CCc4ccccc43)cc2N1,–,22
O=S(=O)(NCCN1c2ccccc2Sc2ccc(Cl)cc21)c1ccc(OC(F)(F)F)cc1,–,25
COC(=O)NCCCCN1c2ccccc2Sc2ccc(Cl)cc21,–,> 40
O=S(=O)(NC1CCC(=C2c3ccccc3CCc3ccccc32)CC1)c1ccc(OC(F)(F)F)cc1 (stereo not drawn),–,20
O=S(=O)(N[C@H]1CCC[C@@H](N2c3ccccc3CCc3ccccc32)C1)c1ccc(OC(F)(F)F)cc1,–,25
O=S(=O)(NCCCN1c2ccccc2CCc2ccc(Cl)cc21)C1CCCCC1,inactive,–
O=S(=O)(NCCCN1c2ccccc2CCc2ccccc21)c1ccc(C(F)(F)F)cc1,–,14.3
O=S(=O)(NC1CCC(=C2c3ccccc3CCc3ccccc32)CC1)c1ccc(Cl)cc1 (stereo not drawn),–,20
CN(CCN1c2ccccc2CCc2ccc(Cl)cc21)S(=O)(=O)c1ccc(C(F)(F)F)cc1,inactive,–
O=S(=O)(NCCCN1c2ccccc2CCc2ccc(Cl)cc21)c1ccc(C(F)(F)F)cc1,–,12.6
O=S(=O)(NC1CCOC2(C1)c1ccccc1CCc1ccccc12)c1ccc(Cl)cc1 (stereo not drawn),–,> 40
O=S(=O)(NCCCN1c2ccccc2CCc2ccccc21)c1ccc(Oc2ccccc2)nc1,–,> 40
O=S(=O)(c1ccc(Cl)cc1)N1CCC(=C2c3ccccc3CCc3ccccc32)CC1,inactive,–
O=S(=O)(NCCN1c2ccccc2CCc2ccc(Cl)cc21)c1ccc(OC(F)(F)F)cc1,–,22
O=C(NCCCN1c2ccccc2CCc2ccc(Cl)cc21)NS(=O)(=O)c1ccc(OC(F)(F)F)cc1,inactive,–
CCCN1c2ccccc2Sc2ccc(Cl)cc21,inactive,–
O=S(=O)(NC1CCC2(OC1)c1ccccc1CCc1ccccc12)c1ccc(F)cc1 (stereo not drawn),–,20
O=S(=O)(NCCCN1c2ccccc2CCc2ccccc21)c1cccnc1,inactive,–
